Screening results as filed in PubChem.
Rows were chosen to be rich in hits. Some 3.1% of all compounds tested hit in one or more screens of this group.
Cneo AK release: causes C. neoformans cell lysis; adenylate kinase release luminescence, 4 h; normalised: neutral wells 0, clomiphene wells 100; lysis activity, % at 15 µM; actives 0.2% (n = 360,000);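 active = mean lysis activity across replicates of at least 80%, whatever share of replicates individually reach that level; inactive = mean lysis activity below 80%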
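Signal: Adenylate kinase release luminescence | Assay system: Log-phase Cryptococcus neoformans yeast cells | Input: Cells at 5 × 10^6 per mL | Buffer or medium: Fresh YPD growth medium | Compound: Single dose | Schedule: Static 4 h at 37 °C with compound, 1 h detection | Controls: Clomiphene | Read-out: Luminescence rise reflecting yeast cell lysis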
miR-122 sensor: blocks miR-122 activity in Huh7 sensor cells; activation (reporter increase), % at 12.5 µM; actives 0.3% (n = 340,000); Huh7 miR-122 Renilla luciferase sensor, 48 h; neutral wells = 0, positive control = 100;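 active = mean replicate activation score at least 90 and every replicate individually at or above 90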;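 note: higher luciferase means less miR-122 activity so hits act as miR-122 inhibitors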
HIV Env fusion: inhibitors of HIV Env-mediated cell fusion; HeLa-JRFL Env/CEM21 cell fusion, luciferase; inhibition, % at 12.3 µM; actives 1.1% (n = 360,000); AID 651610;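 active = mean replicate inhibition score of at least 50 and every replicate individually at or above 50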
Ecoli rRNA inh: selective bacterial rRNA inhibition in E. coli; E. coli WT GFP vs humanized-ribosome RFP mutants, fluorescence, 24 h; hits give low values; DMSO median 0, no signal -100; GFP signal change (wild-type ribosome), % (no concentration beside the values); actives 1.6% (n = 350,000);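 active = significant combined selectivity score with lowered wild-type GFP, culture density cut under 30%, mutant RFP and density less affected; inactive = any of these conditions unmet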
F508del corr: correctors of CFTR F508del function in bronchial epithelial cells; AID 720511; actives 0.36% (n = 350,000); activity (quench increase), % at 7.58 µM; CFBE cells, YFP halide quenching; stimulated with forskolin plus potentiator P3; % fluorescence drop versus neutral controls;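 active = mean added fluorescence quench of at least 8% versus neutral control, with both replicates also reaching 8%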;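 note: cells transiently co-express mutant CFTR-F508del with the halide-sensitive YFP; corrector assay measuring rescue of mutant channel to the surface after 24 h compound exposure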
GSIS activator: primary screen for activators of insulin secretion dependent on glucose, INS-1E cells, GLuc reporter luminescence. actives 0.61% (n = 370,000). activation, % at 16.6 µM. AID 743287. INS-1E GLuc reporter insulin secretion, 2-3 h;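 active = lowest replicate activation of at least 40%, so every replicate reaches that level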
Of the large screens only hits and unclear results are named; the others gave an inactive call; [ ] = remark or other dose.

COCCOC(=O)c1[nH]c2c(c1C)C(=O)CC(c1cc(OC)c(OC)c(OC)c1)C2 (centres undefined)	none (no result: Cneo AK release, miR-122 sensor)
COc1cccc(-c2nc3ccccc3c(=O)o2)c1	none (no result: Ecoli rRNA inh, F508del corr, GSIS activator)
N#CCSc1nc2ccccc2c(=O)n1C1CCCCC1	GSIS activator 53 (no result: Cneo AK release, miR-122 sensor)
O=C(CCc1ccc(S(=O)(=O)NC2CCCCC2)cc1)N(Cc1ccccc1)Cc1ccccc1	miR-122 sensor 99 (no result: HIV Env fusion, Ecoli rRNA inh, F508del corr, GSIS activator)
Cc1cc(Oc2ccccc2)nc(-c2ccccc2O)n1	none (no result: HIV Env fusion, Ecoli rRNA inh, F508del corr, GSIS activator)
N#C[C@H]1[C@@H](c2ccc(C3=CCCCC3)cc2)[C@H](CO)N1C(=O)CN1CCOCC1	none (no result: miR-122 sensor)
CO[C@H](C(=O)N(C)C[C@H]1OCc2ccccc2-c2c(n(C)c3ccccc23)C(=O)N([C@@H](C)CO)C[C@@H]1C)c1ccccc1	none (no result: miR-122 sensor)
COCn1cnc(-c2ccccc2)c1-c1ccccc1	Ecoli rRNA inh -28
COc1ccc(S(=O)(=O)N2CCCCN3[C@H](CO)[C@H](c4ccc(-c5cccnc5)cc4)[C@H]3C2)cc1	none (no result: HIV Env fusion)
COc1ccc(OC)c(CN2C(=O)c3ccccc3C2C(=O)NCC2CCCO2)c1 (centres undefined)	GSIS activator 52.3
O=C(N/N=C/c1ccccc1C(=O)O)c1ccc(COc2cccc3cccnc23)cc1	none (no result: Cneo AK release, miR-122 sensor)
CCOc1ncccc1C(=O)Nc1ccc(Cl)cc1	none (no result: Cneo AK release, miR-122 sensor, Ecoli rRNA inh, F508del corr, GSIS activator)
Cc1cccc(S(=O)(=O)N2CCCCN3[C@H](CO)[C@@H](c4ccc(C#CC(C)C)cc4)[C@H]3C2)c1	none (no result: HIV Env fusion)
Cc1ccc(S(=O)(=O)NNC(=O)Nc2cccc(F)c2)c(C)c1	none (no result: HIV Env fusion)
COc1cccc(NC(=O)N[C@H]2C=C[C@@H](CC(=O)Nc3ccccc3)O[C@H]2CO)c1	none (no result: miR-122 sensor)
C[C@@H]1CN([C@H](C)CO)C(=O)Cc2cc(NC(=O)Nc3cccc4ccccc34)ccc2O[C@@H]1CN(C)C(=O)Nc1ccc(C(F)(F)F)cc1	none
COc1ccc(C(=O)O)cc1S(=O)(=O)Nc1cc(Cl)ccc1N1CCOCC1	none
CN(C)C(=O)COC(=O)c1cccnc1Nc1ccccc1F	GSIS activator 79.5 (no result: Cneo AK release, miR-122 sensor, F508del corr)
C[C@H](CO)N1C[C@H](C)[C@H](CN(C)C(=O)Cc2cccnc2)Oc2ncc(C#Cc3ccccc3F)cc2C1=O	none (no result: miR-122 sensor)
O=C(Nc1ccccc1)N1CCCCN2[C@H](CO)[C@H](c3ccc(C#CC4CC4)cc3)[C@H]2C1	none (no result: HIV Env fusion)
COc1ccc2oc(-c3ccc(NC(=O)c4ccc(N5CCOCC5)c([N+](=O)[O-])c4)cc3)nc2c1	GSIS activator 109 (no result: HIV Env fusion, Ecoli rRNA inh, F508del corr)
C[C@H]1CN([C@@H](C)CO)C(=O)Cc2cc(NC(=O)Nc3ccccc3)ccc2O[C@H]1CN(C)S(=O)(=O)c1cccs1	HIV Env fusion 70[16.7 µM]
Cc1nc(-c2ccccn2)nc(SCC(=O)c2ccccc2)c1Cl	Ecoli rRNA inh -23
CCNC(=O)[C@@H]1[C@@H](CO)[C@@H]2Cn3c(ccc(-c4cccc(F)c4)c3=O)[C@H]1N2C(=O)c1ccccn1	none (no result: HIV Env fusion)
CCCNC(=O)C[C@H]1C[C@H]2c3cc(NC(=O)CN(C)C)ccc3O[C@H]2[C@H](CO)O1	HIV Env fusion 89[16.7 µM]
CCCNC(=O)C[C@H]1C[C@@H]2c3cc(NS(=O)(=O)c4ccccc4)ccc3O[C@@H]2[C@@H](CO)O1	none
C[C@]12CC[C@@H]3c4ccc(O[C@@H]5O[C@H](C(=O)O)[C@@H](O)[C@H](O)[C@H]5O)cc4CC[C@H]3[C@@H]1C[C@@H](O)[C@@H]2O	none
Cc1cc(Br)ccc1NC(=O)c1ccco1	Ecoli rRNA inh -22
CCCNC(=O)[C@@H]1[C@@H](CO)[C@@H]2Cn3c(cccc3=O)[C@H]1N2Cc1cccc(Cl)c1	none (no result: HIV Env fusion)
O=c1oc2ccccc2c(Nc2cc3ccccc3cc2O)c1[N+](=O)[O-]	F508del corr 8.5 (no result: Cneo AK release)
CCN(CC)C(=O)n1cnc(-c2ccccc2)c1-c1ccccc1	none (no result: Cneo AK release, miR-122 sensor, F508del corr)
CO[C@H]1CN(C)C(=O)c2ccc(NC(C)=O)cc2OC[C@@H](C)N(C(=O)C2CCCCC2)C[C@H]1C	none (no result: HIV Env fusion)
O=C(c1cccc(F)c1)N1CC[C@@H]2[C@H](CO)Nc3ccc(-c4ccccc4F)cc3[C@@H]21	F508del corr 11 (no result: HIV Env fusion)
CC(=O)Nc1ccc(/C(C)=N/NC(=O)c2ccc(COc3ccccc3Cl)o2)cc1	Ecoli rRNA inh -30
COC(=O)Nc1ccc(S(=O)(=O)N2CCCc3cccc(O)c32)cc1	none (no result: Cneo AK release, miR-122 sensor)
COC(=O)/C(C#N)=C/c1c[nH]c2ccccc12	Ecoli rRNA inh -22 (no result: Cneo AK release, miR-122 sensor)
C/C=C/c1ccc([C@@H]2[C@H](CO)N(C(=O)CN(C)C)C23CN(C(=O)C2CCCC2)C3)cc1	none (no result: Cneo AK release, miR-122 sensor)
COc1ccc(Cn2c(=O)[nH]c3cc(C(=O)N4CCN(Cc5ccccc5)CC4)ccc3c2=O)cc1	HIV Env fusion 24 (no result: Ecoli rRNA inh, F508del corr, GSIS activator)
Cc1nc2ccccc2c(=O)n1/N=C/c1cccs1	Ecoli rRNA inh -19 (no result: Cneo AK release)
O=C(c1cccc(Cl)c1)N1CCC(=O)N(C(COCc2cccc(Cl)c2)Cc2ccccc2)CC1 (centres undefined)	HIV Env fusion 60 (no result: GSIS activator)
COc1ccc(NS(=O)(=O)c2ccc(N3CCOCC3)c(NC(=O)c3ccc(F)cc3)c2)cc1	miR-122 sensor 179
COc1ccc2c3c(n(C)c2c1)[C@H](CO)N(Cc1cccc(F)c1)CC31CN(C)C1	none (no result: Cneo AK release, miR-122 sensor, HIV Env fusion)
COc1ccc(OC)c(S(=O)(=O)N2CCC3(CC2)OCCN3S(=O)(=O)c2cccs2)c1	miR-122 sensor 107
Cc1cccc(S(=O)(=O)N2CCCCN3[C@H](CO)[C@@H](c4ccc(C#C[C@H](C)O)cc4)[C@@H]3C2)c1	none (no result: HIV Env fusion)
CCOc1ccc(N2C(=O)CC(S/C(N)=N/N=C/c3cccs3)C2=O)cc1 (centres undefined)	GSIS activator 54 (no result: Ecoli rRNA inh, F508del corr)
O=S(=O)(NCc1c(Cl)cccc1Oc1ccccc1)c1ccc(F)cc1	Ecoli rRNA inh -39 (no result: Cneo AK release, miR-122 sensor)
O=C(Nc1ccccc1)Nc1nc(-c2ccccc2)cs1	none (no result: Cneo AK release, miR-122 sensor, GSIS activator)
CCOC(=O)CCc1c(C)c2ccc(OC3CCCCC3=O)cc2oc1=O (centres undefined)	Ecoli rRNA inh -21 (no result: GSIS activator)
Cc1ccc(NC(=O)/C(=C/c2cccs2)NC(=O)c2ccco2)c(C)c1	Ecoli rRNA inh -30 (no result: Cneo AK release, miR-122 sensor, HIV Env fusion)
CC(C)CC#Cc1cnc2c(c1)C(=O)N([C@H](C)CO)C[C@@H](C)[C@H](CN(C)C(=O)C1CCOCC1)O2	none
CNc1ncnc2c1ncn2[C@@H]1O[C@H](CO)[C@@H](O)[C@H]1O	none (no result: Ecoli rRNA inh)
O=C(C[C@H]1C[C@@H]2c3cc(NS(=O)(=O)c4ccc(F)cc4)ccc3O[C@@H]2[C@H](CO)O1)NCc1ccc(-c2ccccc2)cc1	none
CCCc1nc2n[nH]c(N)c2c2c1COC(C)(C)C2	GSIS activator 49 (no result: Cneo AK release, HIV Env fusion, Ecoli rRNA inh, F508del corr)
O=C(CCN1CCCCC1)N1CCc2c([nH]c3ccccc23)C1c1cccnc1 (centres undefined)	F508del corr 8.9 (no result: Cneo AK release)
